Measurements reported in ChEMBL document CHEMBL3085655, “4β-Methyl-5-(3-hydroxyphenyl)morphan opioid agonist and partial agonist derived from a 4β-methyl-5-(3-hydroxyphenyl)morphan pure antagonist” (J Med Chem, 2013).

Experiments:
Mu-type opioid receptor [1] = target: T1, Mu-type opioid receptor (Homo sapiens, UniProt P35372); test: Displacement of [3H]DAMGO from human mu opioid receptor expressed in CHO cells; assay type: cell-based
How it was run: (§1)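 Competition radioligand binding at the human receptors, run at the Psychoactive Drug Screening Program. Radioligands were [3H]DAMGO (MOR), [3H]DADLE (DOR) and [3H]U69,593 (KOR). Radioligand Kd determined by homologous competition binding with the receptor-specific radioligand. Ki values reported.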

Mu-type opioid receptor [2] = target: T1, Mu-type opioid receptor; test: Agonist activity at human mu opioid receptor expressed in CHO cells by [35S]GTPgammaS binding assay relative to DAMGO; assay type: functional, cell-based
How it was run: (§2)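 Membranes from CHO cells over-expressing the human receptor. Stimulated [35S]GTPγS binding measured with eight concentrations chosen to define both asymptotes of the concentration-response curve. EC50 and Emax calculated. Emax expressed as a percentage of the Emax of the standard agonist on the same plate: DAMGO (mu), DPDPE (delta), U50,488 (kappa). Mean ± SE of at least three experiments.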

Mu-type opioid receptor [3] = target: T1, Mu-type opioid receptor; test: Agonist activity at human mu opioid receptor expressed in CHO cells by [35S]GTPgammaS binding assay; assay type: functional, cell-based; how it was run: as §2
[4] = target: T2, Kappa-type opioid receptor (Homo sapiens, UniProt P41145); test: Displacement of [3H]U-69593 from human kappa opioid receptor expressed in CHO cells; assay type: cell-based; how it was run: as §1
[5] = target: T3, Delta-type opioid receptor (Homo sapiens, UniProt P41143); test: Displacement of [3H]DADLE from human delta opioid receptor expressed in CHO cells; assay type: cell-based
How it was run: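 Competition radioligand binding at the human receptors, run at the Psychoactive Drug Screening Program. Radioligand Kd determined by homologous competition binding with the receptor-specific radioligand. Ki values reported.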

[6] = target: T3, Delta-type opioid receptor; test: Intrinsic agonist activity at human delta opioid receptor expressed in CHO cells by [35S]GTPgammaS binding assay; assay type: functional, cell-based
[7] = target: T3, Delta-type opioid receptor; test: Intrinsic activity at human delta opioid receptor expressed in CHO cells by [35S]GTPgammaS binding assay; assay type: functional, cell-based
[8] = target: T2, Kappa-type opioid receptor; test: Agonist activity at human kappa opioid receptor expressed in CHO cells by [35S]GTPgammaS binding assay relative to U50,488; assay type: functional, cell-based; how it was run: as §2
[9] = target: T3, Delta-type opioid receptor; test: Agonist activity at human delta opioid receptor expressed in CHO cells by [35S]GTPgammaS binding assay; assay type: functional, cell-based; how it was run: as §2
[10] = target: T2, Kappa-type opioid receptor; test: Agonist activity at human kappa opioid receptor expressed in CHO cells by [35S]GTPgammaS binding assay; assay type: functional, cell-based; how it was run: as §2
[11] = target: T3, Delta-type opioid receptor; test: Agonist activity at human delta opioid receptor expressed in CHO cells by [35S]GTPgammaS binding assay relative to DPDPE; assay type: functional, cell-based; how it was run: as §2
[12] = target: T2, Kappa-type opioid receptor; test: Antagonist activity at human kappa opioid receptor expressed in CHO cells by [35S]GTPgammaS binding assay; assay type: functional, cell-based
How it was run: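 Inhibition of [35S]GTPγS binding stimulated by the selective agonist in CHO cells over-expressing the human receptor. Agonists were DPDPE (delta) and U69,593 (kappa). Agonist dose-response curves run with and without a single concentration of test compound. Ke = [L]/(DR−1), where DR is the ratio of agonist EC50 with and without test compound. Mean ± SE of at least three experiments.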

T2 sequence (P41145 whole entry): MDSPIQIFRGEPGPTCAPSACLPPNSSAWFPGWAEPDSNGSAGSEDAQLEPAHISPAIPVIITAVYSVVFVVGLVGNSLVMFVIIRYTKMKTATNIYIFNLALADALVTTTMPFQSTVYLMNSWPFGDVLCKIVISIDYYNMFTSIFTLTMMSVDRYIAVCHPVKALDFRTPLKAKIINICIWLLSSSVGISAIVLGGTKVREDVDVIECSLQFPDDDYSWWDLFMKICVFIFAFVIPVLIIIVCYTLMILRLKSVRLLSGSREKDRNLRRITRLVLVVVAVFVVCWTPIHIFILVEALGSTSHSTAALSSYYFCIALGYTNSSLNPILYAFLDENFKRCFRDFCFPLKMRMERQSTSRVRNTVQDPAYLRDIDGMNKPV
T1 sequence (P35372 whole entry): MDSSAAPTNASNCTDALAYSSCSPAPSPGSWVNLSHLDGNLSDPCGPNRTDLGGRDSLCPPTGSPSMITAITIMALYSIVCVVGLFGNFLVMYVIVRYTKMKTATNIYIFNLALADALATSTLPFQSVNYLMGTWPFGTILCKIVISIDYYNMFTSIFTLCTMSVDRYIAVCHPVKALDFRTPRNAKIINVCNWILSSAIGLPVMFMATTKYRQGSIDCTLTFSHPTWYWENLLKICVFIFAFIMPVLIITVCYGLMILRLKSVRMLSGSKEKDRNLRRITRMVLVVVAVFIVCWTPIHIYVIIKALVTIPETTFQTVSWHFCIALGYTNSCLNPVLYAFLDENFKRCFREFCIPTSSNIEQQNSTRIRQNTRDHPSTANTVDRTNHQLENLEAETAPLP
T3 sequence (P41143 whole entry): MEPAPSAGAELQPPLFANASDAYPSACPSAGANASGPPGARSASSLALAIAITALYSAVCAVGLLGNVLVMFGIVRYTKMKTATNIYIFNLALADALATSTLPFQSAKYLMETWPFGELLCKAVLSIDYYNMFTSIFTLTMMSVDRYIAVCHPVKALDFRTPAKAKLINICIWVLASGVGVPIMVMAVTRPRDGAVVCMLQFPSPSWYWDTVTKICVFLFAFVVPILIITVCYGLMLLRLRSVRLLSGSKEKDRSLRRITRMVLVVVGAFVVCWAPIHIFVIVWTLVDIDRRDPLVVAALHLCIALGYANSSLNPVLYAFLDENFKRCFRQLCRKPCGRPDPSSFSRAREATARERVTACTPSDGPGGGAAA

SMILES | Ki (Mu-type opioid receptor [1]) [µM] | Emax (Mu-type opioid receptor [2]) [%] | EC50 (Mu-type opioid receptor [3]) [µM] | Ki [4] [µM] | Ki [5] [µM] | Agonist potency [6] [µM] | Intrinsic activity [7] [µM] | Emax [8] [%] | EC50 [9] [µM] | EC50 [10] [µM] | Emax [11] [%] | Ke [12] [nM] | EC50 ([9]; cho) [µM] | EC50 (Mu-type opioid receptor [3]; cho) [µM]
CCN[C@H]1C[C@H]2C[C@@](c3cccc(O)c3)(C1)[C@H](C)CN2CCCc1ccccc1 | 0.00335 | 14 | 0.033 | 0.00822 | 0.264 | > 5 | – | – | – | – | – | – | – | –
CCN(C)[C@H]1C[C@H]2C[C@@](c3cccc(O)c3)(C1)[C@H](C)CN2CCCc1ccccc1 | – | 94 | 0.06 | – | – | > 5 | > 5 | – | – | – | – | – | – | –
C[C@@H]1CN(CCCc2ccccc2)[C@H]2C[C@H](N(C)CC3CC3)C[C@]1(c1cccc(O)c1)C2 | 0.00043 | 109 | 0.0027 | 0.00092 | 0.00904 | – | – | 38 | 0.0103 | 0.04 | 24 | – | – | –
C[C@@H]1CN(CCCc2ccccc2)[C@H]2C[C@H](NCC3CC3)C[C@]1(c1cccc(O)c1)C2 | 0.00755 | 52 | 0.13 | 0.0137 | – | – | – | – | – | – | – | – | – | –
C[C@H]1CN(CCCc2ccccc2)[C@@H]2C[C@@H](N)C[C@@]1(c1cccc(O)c1)C2 | – | 44 | 0.0206 | – | – | > 5 | – | – | – | – | – | 21.7 | – | –
C[C@@H]1CN(CCCc2ccccc2)[C@H]2C[C@H](N)C[C@]1(c1cccc(O)c1)C2 | – | 74 | – | – | – | – | – | – | – | – | 101 | 10.1 | 0.0075 | 0.0195
CN[C@H]1C[C@H]2C[C@@](c3cccc(O)c3)(C1)[C@H](C)CN2CCCc1ccccc1 | 0.000371 | 105 | 0.015 | 0.0209 | 0.0362 | – | – | – | 0.0148 | – | 101 | – | – | –
C[C@@H]1CN(CCCc2ccccc2)[C@@H]2CCC[C@]1(c1cccc(O)c1)C2 | 0.00161 | – | – | 0.00779 | 0.161 | – | – | – | – | – | – | – | – | –
C[C@@H]1CN(CCCc2ccccc2)[C@H]2C[C@H](N(C)C)C[C@]1(c1cccc(O)c1)C2 | 0.00028 | 104 | 0.0065 | 0.0099 | 0.0184 | – | – | – | 0.038 | – | 55 | – | – | –
CCCN[C@H]1C[C@H]2C[C@@](c3cccc(O)c3)(C1)[C@H](C)CN2CCCc1ccccc1 | 0.00166 | 57 | 0.018 | 0.0014 | 0.0738 | > 5 | – | 20.7 | – | 0.293 | – | – | – | –
